Results reported in ChEMBL document CHEMBL1134459 (J Med Chem, 2001).
pIC50: −log10 of the molar value.

Tests used:
[1] = molecular target: T1, Intercellular adhesion molecule 1 (Homo sapiens, UniProt P05362); experiment: In vitro inhibitory potency compared to TNF-alpha induced Intercellular adhesion molecule-1 in human endothelial cells (ELISA assay); format: cell-based, Endothelial cell
Summary of the method: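 Primary HUVECs seeded at 5 × 10^4 cells/mL in EBM/2% FBS with supplements. After 24 h of compound at 37 °C, TNFα was added to 5 ng/mL final for 6 h at 37 °C. Cell-surface ICAM-1 was detected with a mouse monoclonal antibody, then HRP anti-mouse IgG and OPD, with absorbance at 490 nm. Triplicate determinations.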

[2] = molecular target: T1, Intercellular adhesion molecule 1; experiment: Inhibition of intercellular adhesion molecule-1 (ICAM1) in human endothelial cells; format: cell-based, Endothelial cell
Summary of the method: (§1)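 Whole-cell ELISA on primary HUVECs plated at 5 × 10^4 cells/mL in EBM/2% FBS with growth supplements. Compound preincubated 24 h at 37 °C, then inducer added (TNFα at 5 ng/mL final, or IL-1β or PMA in its place) for 6 h at 37 °C. Mouse monoclonal anti-E-selectin, anti-ICAM-1 or anti-VCAM-1 was applied overnight at 4 °C, then HRP anti-mouse IgG. Detection with OPD, A490. Triplicate assays.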

[3] = molecular target: T1, Intercellular adhesion molecule 1; experiment: In vitro inhibitory potency compared to PMA induced Intercellular adhesion molecule-1 in human endothelial cells (ELISA assay); format: cell-based, Endothelial cell; summary of the method: as §1
[4] = molecular target: T2, E-selectin (Homo sapiens) (UniProt P16581); experiment: In vitro inhibitory potency compared to PMA induced Selectin E expression in human endothelial cells (ELISA assay) at 1 uM; format: cell-based; conditions: Endothelial cell
T2 sequence (whole entry): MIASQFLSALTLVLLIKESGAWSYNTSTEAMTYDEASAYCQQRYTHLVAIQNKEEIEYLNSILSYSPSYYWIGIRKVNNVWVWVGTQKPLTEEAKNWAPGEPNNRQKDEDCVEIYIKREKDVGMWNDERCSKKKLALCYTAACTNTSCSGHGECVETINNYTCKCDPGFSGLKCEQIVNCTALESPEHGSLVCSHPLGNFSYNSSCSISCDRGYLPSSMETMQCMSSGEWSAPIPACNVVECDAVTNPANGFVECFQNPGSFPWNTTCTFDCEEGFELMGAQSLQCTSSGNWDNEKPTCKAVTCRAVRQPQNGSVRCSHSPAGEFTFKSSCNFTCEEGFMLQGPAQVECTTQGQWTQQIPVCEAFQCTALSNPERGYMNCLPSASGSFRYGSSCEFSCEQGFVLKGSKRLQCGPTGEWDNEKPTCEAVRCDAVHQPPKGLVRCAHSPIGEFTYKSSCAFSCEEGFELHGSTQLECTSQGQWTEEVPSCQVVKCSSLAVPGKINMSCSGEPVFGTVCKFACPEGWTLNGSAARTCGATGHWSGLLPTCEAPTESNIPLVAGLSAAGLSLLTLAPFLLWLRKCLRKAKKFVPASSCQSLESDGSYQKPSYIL
Summary of the method: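 HUVEC whole-cell ELISA with PMA substituted for TNFα as inducer. Compound preincubated 24 h at 37 °C, then 6 h induction at 37 °C. E-selectin detected with mouse monoclonal antibody and HRP anti-mouse IgG, OPD development, A490. Value given as percent inhibition at a single concentration of 1 µM.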

E-selectin [5] = molecular target: T3, E-selectin (Homo sapiens, UniProt P16581); experiment: Inhibition of selectin E in human endothelial cells; format: cell-based, Endothelial cell; summary of the method: as §1
T3 sequence (P16581 whole entry): T2 sequence (whole entry)

E-selectin [6] = molecular target: T3, E-selectin; experiment: In vitro inhibitory potency compared to IL1-beta induced Selectin E in human endothelial cells (ELISA assay); format: cell-based, Endothelial cell; summary of the method: as §1
E-selectin [7] = molecular target: T3, E-selectin; experiment: In vitro inhibitory potency compared to TNF-alpha induced Selectin E in human endothelial cells (ELISA assay); format: cell-based, Endothelial cell; summary of the method: as §1
[8] = molecular target: T1, Intercellular adhesion molecule 1; experiment: In vitro inhibitory potency compared to IL1-beta induced Intercellular adhesion molecule-1 in human endothelial cells (ELISA assay); format: cell-based, Endothelial cell
Summary of the method: (§2)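 Primary HUVECs seeded at 5 × 10^4 cells/mL in EBM/2% FBS with EGF, bovine brain extract and gentamicin. Compound added next day for 24 h at 37 °C, then inducer (IL-1β or PMA, level not stated) for 6 h at 37 °C. Whole-cell ELISA used mouse monoclonal anti-ICAM-1 or anti-VCAM-1, HRP donkey anti-mouse IgG and OPD, read at 490 nm. Run in triplicate.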

[9] = Toxicity in HUVEC cell lysates; format: cell-based, Lysate; conditions: human
Summary of the method: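 Primary HUVECs were plated at 5 × 10^4 cells/mL in EBM/2% FBS with human EGF, bovine brain extract and gentamicin. The next day, compounds were added, at up to 100 µM. TNFα was then added as in the cell ELISA. About 24 h after compound addition, MTS reagent was added, cells were incubated a further 2 h at 37 °C, and absorbance was read at 490 nm.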

[10] = molecular target: T1, Intercellular adhesion molecule 1; experiment: In vitro inhibitory potency compared to TNF-alpha induced Intercellular adhesion molecule-1 expression in human endothelial cells (ELISA assay); format: cell-based, Endothelial cell
Summary of the method: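 Primary HUVECs plated at 5 × 10^4 cells/mL in EBM/2% FBS with growth supplements; next day compound added, 24 h at 37 °C, then TNFα to 5 ng/mL final, 6 h at 37 °C. Cell ELISA: mouse monoclonal anti-ICAM-1 overnight at 4 °C, HRP donkey anti-mouse IgG, OPD, absorbance 490 nm; triplicate assay.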

[11] = molecular target: T1, Intercellular adhesion molecule 1; experiment: In vitro inhibitory potency compared to IL1-beta induced Intercellular adhesion molecule-1 expression in human endothelial cells (ELISA assay); format: cell-based, Endothelial cell
Summary of the method: (§3)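 Primary HUVECs plated at 5 × 10^4 cells/mL in EBM/2% FBS with growth supplements; next day compound added, 24 h at 37 °C, then IL-1β substituted for TNFα as inducer, 6 h at 37 °C. Cell ELISA: mouse monoclonal anti-ICAM-1 or anti-E-selectin (ELAM-1) overnight at 4 °C, HRP donkey anti-mouse IgG, OPD, absorbance 490 nm.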

[12] = molecular target: T1, Intercellular adhesion molecule 1; experiment: In vitro inhibitory potency compared to PMA induced Intercellular adhesion molecule-1 expression in human endothelial cells (ELISA assay); format: cell-based, Endothelial cell; summary of the method: as §2
E-selectin [13] = molecular target: T3, E-selectin; experiment: In vitro inhibitory potency compared to IL1-beta induced Selectin E expression in human endothelial cells (ELISA assay); format: cell-based, Endothelial cell; summary of the method: as §3
E-selectin [14] = molecular target: T3, E-selectin; experiment: In vitro inhibitory potency compared to TNF-alpha induced Selectin E expression in human endothelial cells (ELISA assay); format: cell-based, Endothelial cell; summary of the method: as §1
[15] = molecular target: T4, Vascular cell adhesion protein 1 (Homo sapiens) (UniProt P19320); conditions: Endothelial cell
T4 sequence (whole entry): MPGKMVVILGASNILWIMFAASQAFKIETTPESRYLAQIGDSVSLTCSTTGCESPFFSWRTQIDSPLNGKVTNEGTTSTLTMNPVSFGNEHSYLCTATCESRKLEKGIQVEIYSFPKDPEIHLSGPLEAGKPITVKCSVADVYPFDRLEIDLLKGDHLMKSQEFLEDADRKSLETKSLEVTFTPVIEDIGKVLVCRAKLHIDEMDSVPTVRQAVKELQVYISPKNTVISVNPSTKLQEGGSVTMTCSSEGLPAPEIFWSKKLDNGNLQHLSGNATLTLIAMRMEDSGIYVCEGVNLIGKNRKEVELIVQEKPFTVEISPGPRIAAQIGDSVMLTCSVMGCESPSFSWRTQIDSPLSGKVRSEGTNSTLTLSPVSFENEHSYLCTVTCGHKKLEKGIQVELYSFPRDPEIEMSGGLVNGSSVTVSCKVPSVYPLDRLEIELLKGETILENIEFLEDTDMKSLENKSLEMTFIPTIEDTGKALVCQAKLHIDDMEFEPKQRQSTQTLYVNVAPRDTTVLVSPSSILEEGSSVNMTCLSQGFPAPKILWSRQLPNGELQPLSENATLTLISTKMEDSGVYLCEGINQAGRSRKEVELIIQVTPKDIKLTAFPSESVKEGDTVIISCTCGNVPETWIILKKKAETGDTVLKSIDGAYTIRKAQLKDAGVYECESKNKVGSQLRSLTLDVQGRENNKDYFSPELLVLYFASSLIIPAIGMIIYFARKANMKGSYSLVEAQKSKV

[16] = Inhibition of selectin E in human endothelial cells; conditions: endothelial cell
[17] = Inhibition of intercellular adhesion molecule-1 (ICAM1) in human endothelial cells; conditions: endothelial cell

T1 sequence (P05362 whole entry): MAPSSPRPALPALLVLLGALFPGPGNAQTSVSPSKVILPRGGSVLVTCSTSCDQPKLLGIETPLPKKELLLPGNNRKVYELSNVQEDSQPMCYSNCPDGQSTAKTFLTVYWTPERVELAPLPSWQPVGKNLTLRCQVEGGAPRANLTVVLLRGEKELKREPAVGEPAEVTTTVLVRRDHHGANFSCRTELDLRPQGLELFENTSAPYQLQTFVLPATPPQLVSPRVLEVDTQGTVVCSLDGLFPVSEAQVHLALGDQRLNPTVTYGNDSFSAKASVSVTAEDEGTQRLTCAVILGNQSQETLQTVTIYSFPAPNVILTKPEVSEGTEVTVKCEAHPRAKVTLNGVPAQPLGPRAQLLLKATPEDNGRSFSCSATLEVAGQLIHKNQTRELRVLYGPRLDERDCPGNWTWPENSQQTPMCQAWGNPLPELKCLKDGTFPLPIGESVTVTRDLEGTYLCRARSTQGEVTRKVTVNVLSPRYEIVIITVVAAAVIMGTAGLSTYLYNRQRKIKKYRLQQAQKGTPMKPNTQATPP

| SMILES | pIC50 [1] | pIC50 [2] | pIC50 [3] | inhibition [4] [%] | pIC50 (E-selectin [5]) | pIC50 (E-selectin [6]) | pIC50 (E-selectin [7]) | pIC50 [8] | pIC50 [9] | pIC50 [10] | pIC50 [11] | pIC50 [12] | pIC50 (E-selectin [13]) | pIC50 (E-selectin [14]) | Inhibition at 1uM [15] [%] | pIC50 [16] | pIC50 [17] |
| --- | --- | --- | --- | --- | --- | --- | --- | --- | --- | --- | --- | --- | --- | --- | --- | --- | --- |
| CNC(=O)c1cc2c(Oc3ccc(COCCOCCOC)cc3)cncc2s1 | 8.30 | 8.30 | 8.30 | 46 | 8.22 | 8.30 | 8.40 | 8.70 | – | – | – | – | – | – | – | – | – |
| Cc1ccc(Sc2cncc3sc(C(N)=O)cc23)cc1 | – | – | – | 44 | – | – | – | – | 3.82 | 7.82 | 8.00 | 7.52 | 7.60 | 7.82 | 45 | 7.70 | 7.60 |
